# Bioassay records as filed in PubChem BioAssay.
# NS3 helicase inh = inhibitors of Hepatitis C virus NS3 helicase. 290,000 tested, 0.56% active. inhibition, % at 10.9 µM. NS3 helicase DNA unwinding, Cy5 molecular beacon fluorescence;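 active = inhibition above the mean of all tested compounds plus 3 SD, set per campaign, cut at about 35% in these data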;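 also: 0% = DMSO wells and 100% = thioflavine S control wells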
#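 Control set: DMSO versus 110 µM thioflavine S; Material: NS3 helicase fragment of HCV; Measured by: Cy5 fluorescence at 0 and 60 min, beacon hairpin quenching; Read-out basis: percent inhibition from t60/t0 fluorescence ratio; Times: reaction time 60 min, 25 °C; Repeats: single replicate; Compound dosing: single dose, 10.9 µM nominal final, DMSO 0.8% final.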
# FGF22 binding = binders of recombinant human FGF22 by thermal shift; activity (Tm shift, normalised), % at 9.99 µM; SYPRO orange fluorescence; percent of sucrose octasulfate shift, DMSO zero; Q9HCT0; 340,000 tested, 1.5% active;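 active = mean Tm shift, scaled 0 neutral to 100 positive control, at about 1.3% or above, every replicate too, limit read from the data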
# Target sequence (Q9HCT0 whole entry, looked up): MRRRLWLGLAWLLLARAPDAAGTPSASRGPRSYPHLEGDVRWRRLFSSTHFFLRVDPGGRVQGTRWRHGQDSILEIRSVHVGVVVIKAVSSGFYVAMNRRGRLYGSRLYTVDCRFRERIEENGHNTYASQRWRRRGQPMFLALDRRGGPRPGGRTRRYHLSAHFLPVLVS
# NR3A LBD binder = modulators (binders) of human NR3A ligand-binding domain; Tm shift relative to glycine control, % at 25 µM; 340,000 tested, 2.5% active; NR3A LBD differential scanning fluorimetry, Tm shift; 0% = protein alone, 100% = glycine-bound protein;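 active = melting temperature shift of at least 10% of the positive control shift, at one fixed dose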
# ZTA counter = counter-screen for EBNA-1 inhibitors: inhibitors of Epstein-Barr virus ZTA; P03206; ZTA-DNA binding, fluorescence polarization; inhibition, % at 11 µM; 320,000 tested, 0.15% active; AID 2234; in the data active = inhibition above about 33%
# Target sequence (P03206 whole entry, looked up): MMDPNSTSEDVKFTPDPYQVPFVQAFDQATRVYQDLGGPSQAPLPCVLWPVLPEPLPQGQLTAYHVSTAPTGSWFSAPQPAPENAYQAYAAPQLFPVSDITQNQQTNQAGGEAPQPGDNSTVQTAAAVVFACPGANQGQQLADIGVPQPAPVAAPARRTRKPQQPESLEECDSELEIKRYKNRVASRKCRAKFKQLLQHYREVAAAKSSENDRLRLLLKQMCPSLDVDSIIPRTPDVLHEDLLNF
# FID counter = counter-screen for HCV NS3 helicase inhibitors: DNA intercalator displacement | DNA fluorescent intercalator displacement, fluorescence | inhibition, % at 7.9 µM | 290,000 tested, 0.17% active | AID 1845; in the data active = inhibition above about 37%;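 also: 0% = vehicle and 100% = reference compound; higher means more ethidium bromide displaced from hairpin DNA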
# EBNA-1 inhibitor = blocks EBNA-1 binding to DNA; EBNA-1 DNA binding, fluorescence polarization; inhibition, % at 14.8 µM; 300,000 tested, 0.34% active; AID 1950; in the data active = inhibition above about 28%
# Active calls of the source: *; nt = not tested or not shown. Hits are enriched below; roughly 3.6% of the tested compounds scored in any of these assays.
SMILES,NS3 helicase inh,FGF22 binding,NR3A LBD binder,ZTA counter,FID counter,EBNA-1 inhibitor
CCc1ccc(NC(=S)N(Cc2ccccc2)Cc2ccccn2)cc1,-11,44*,-5,3,-7,-2
CCn1c(SCC(=O)Nc2ccc(NC(=O)c3cccs3)cc2)nnc1-c1cccnc1,1,nt,21*,2,-21,-10
Cc1cccc(NC2=Nc3ccccc3N3C2=Nc2c(c(C)nn2-c2ccccc2)C3c2ccc(O)c(O)c2)c1 (stereo not given),9,nt,22*,11,-7,26
COC(=O)c1cccc(NC(=O)Nc2ccc(Cl)c(Cl)c2)c1,-11,0,43*,-1,6,-10
COc1ccc(C(=O)N/C(=C/c2cccc3ccccc23)C(=O)NCCc2c[nH]c3ccccc23)cc1OC,-2,0,-19,16,-24,113*
CCOc1cc(CO)cc(Br)c1OCC(=O)Nc1ccccc1C,-5,43*,-1,22,-25,4
CC(C)N1CCC(N2CCN(C3CCCCCC3)CC2CCO)CC1 (stereo not given),14,43*,0,-5,7,-4
Oc1ccc(/C=N/N=C/c2ccc(O)cc2)cc1,-18,66*,9,3,18,-8
O=c1cc(-c2ccc(O)cc2)oc2cc(O)cc(O)c12,nt,0,17*,11,nt,-9
C[C@@H]1CCCCO[C@H](CN(C)S(=O)(=O)c2ccc(Cl)cc2)[C@@H](C)CN([C@@H](C)CO)C(=O)c2cc(NC(=O)c3ccncc3)ccc2O1,nt,0,nt,nt,nt,nt
O=S(=O)(Nc1ccc(-c2nnc(SCc3ccc(Cl)cc3)o2)cc1)c1ccccc1,9,nt,14*,6,-12,-1
O=C(Nc1ccc(F)cc1)Nc1ccc(Oc2ncnc3cc(Cl)ccc23)nc1,-12,0,3,9,0,5
C[C@@H]1CN([C@@H](C)CO)C(=O)c2cc(NC(=O)Nc3ccc(F)cc3)ccc2O[C@@H](C)CCCCO[C@H]1CN(C)Cc1ccncc1,nt,0,nt,nt,nt,nt
C[C@H]1CN([C@@H](C)CO)C(=O)Cc2cc(NS(=O)(=O)c3ccc(F)cc3)ccc2O[C@H]1CN(C)S(=O)(=O)c1ccc(Cl)cc1,nt,1,nt,nt,nt,nt
CO[C@@H]1CN(C)C(=O)c2ccc(NC(C)=O)cc2OC[C@@H](C)N(Cc2cc(-c3ccccc3)on2)C[C@H]1C,nt,-1,nt,nt,nt,nt
Cc1cccc(C(=O)OCC(=O)N(C)CC(=O)Nc2ccc(Cl)c(C(F)(F)F)c2)c1,nt,0,12*,16,nt,nt
CCCNC(=O)C[C@H]1CC[C@H]2[C@@H](COc3ccc(NC(=O)COC)cc3C(=O)N2C)O1,nt,0,nt,nt,nt,nt
COC(=O)c1ccc(/C=C(\C#N)c2nc3ccccc3s2)cc1,7,nt,0,11,-1,-6
COc1ccc(-c2ccc3c(c2)O[C@@H](CN(C)CC2CCOCC2)[C@H](C)CN([C@@H](C)CO)S3(=O)=O)cc1,nt,0,nt,nt,nt,nt
O=C(NCc1ccco1)C(c1ccccc1F)N(Cc1cccnc1)C(=O)Cn1nnc2ccccc21 (stereo not given),1,nt,11*,4,-16,-3
O=C(Nc1cc(S(=O)(=O)Nc2ccc(Cl)cc2)ccc1N1CCCCC1)c1ccc(F)cc1,-1,0,25*,6,1,-4
Fc1ccc(-c2csc(=S)[nH]2)cc1,18,43*,2,5,-2,-2
Cc1cccc(NC(=O)c2nc[nH]c2C(=O)NCCCNC(=O)c2[nH]cnc2C(=O)Nc2cccc(C)c2)c1,nt,0,12*,nt,nt,nt
Cc1ccccc1NC(=O)Nc1ccc2c(c1)C(=O)N(C)[C@@H]1CC[C@H](CC(=O)O)O[C@@H]1CO2,nt,0,nt,nt,nt,nt
O=C(C1CCCC1)N1C[C@H]2[C@@H](c3ccccc31)[C@@H](CO)N2C(=O)c1cccnc1,nt,-1,nt,nt,nt,nt
SMILES,NS3 helicase inh,FGF22 binding,NR3A LBD binder,ZTA counter,FID counter,EBNA-1 inhibitor
CC(=O)c1sc2nc(CSc3nncn3C)[nH]c(=O)c2c1C,-5,44*,1,8,0,2
O=C(N/N=C/c1cn(-c2cccs2)nc1-c1ccccc1)c1ccccc1O,7,nt,26*,-9,-5,11
O=C(CN1C(=O)NC(Cc2c[nH]c3ccccc23)C1=O)NCCc1ccccc1 (stereo not given),-1,0,-1,-8,-12,-17
COCC(=O)N1CC2(C1)[C@H](c1ccc(-c3ccc(F)cc3)cc1)[C@H](CO)N2C(C)=O,nt,0,nt,nt,nt,nt
Cc1cc(NS(=O)(=O)c2ccc(NC(=O)/C=C/c3ccccc3)cc2)no1,5,0,-7,13,-34,4
O=C(Nc1ccc(Cl)c(Cl)c1)O/N=C/c1ccncc1,2,0,29*,0,5,0
COc1cccc2cc(C(=O)CC3(O)C(=O)N(Cc4ccccc4)c4ccccc43)c(=O)oc12 (stereo not given),8,nt,15*,7,-10,3
S=C(NNc1ccnc2cc(Cl)ccc12)Nc1ccccc1Cl,-19,nt,20*,10,-2,-6
C[C@@H]1CN([C@@H](C)CO)C(=O)Cc2cc(NC(=O)Nc3ccc(F)cc3)ccc2O[C@@H]1CN(C)C(=O)Nc1ccc2c(c1)OCO2,nt,0,nt,nt,nt,nt
FC(F)(F)c1cc(-c2cccs2)nc2cc(-c3ccccc3)nn12,0,0,0,-3,-3,-8
O=C(N[C@@H]1CC[C@H](CCn2cc(Cc3ccccc3)nn2)O[C@H]1CO)c1ccccn1,nt,0,nt,nt,nt,nt
COCC#Cc1cnc2c(c1)C(=O)N([C@@H](C)CO)C[C@H](C)[C@H](CN(C)C(C)=O)O2,nt,0,nt,nt,nt,nt
C#CCOCCOCCOCCNc1nc(N2CCN(C(=O)[C@H](Cc3ccc(O)cc3)n3cc([C@@H](N)CC(C)C)nn3)CC2)nc(N2CCN(C(=O)[C@H](Cc3ccc(O)cc3)n3cc([C@@H](N)CC(C)C)nn3)CC2)n1,-32,nt,nt,-12,57*,-14
COc1ccc(OC)c(NC(=O)c2cc(-c3cc(C)c(C)cc3O)n[nH]2)c1,-7,0,41*,15,-8,9
CS(=O)(=O)N1CCN(c2ccc(NC(=S)NC(=O)c3cccs3)cc2)CC1,4,44*,2,8,0,7
S=C1NC[C@H](c2ccccc2)N1CCCCC1CCCCC1,nt,0,-14,2,nt,3
C[C@H](CO)N1C[C@H](C)[C@H](CN(C)S(=O)(=O)c2cccs2)OCCCC[C@H](C)Oc2ccc(NC(=O)c3ccncc3)cc2C1=O,nt,0,nt,nt,nt,nt
CCCC(=O)Nc1ccc2c(c1)OC[C@H](C)N(Cc1ccc(-c3ccccn3)cc1)C[C@H](C)[C@@H](OC)CN(C)C2=O,nt,0,nt,nt,nt,nt
O=C(NCc1ccco1)C(c1ccc(F)cc1)N(Cc1cccnc1)C(=O)Cn1nnc2ccccc21 (stereo not given),9,nt,-7,11,-22,-7
O=C(OCC(=O)N1CCN(Cc2ccccc2)CC1)c1ccc(Cl)cc1,5,44*,0,-13,-27,-5
